High-throughput results from PubChem BioAssay.
HCT116 PTEN-null – suppresses growth of cells with PTEN deletion; HCT116 PTEN-null viability, CellTiter-Glo, 60 h; stronger effect = lower value; AID 827; viability, % at 10 µM; actives 1.2% (n = 140,000);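 active means viability at or below a set limit, 4 SD under the median of all tested compounds, cut at about 3.7% in these data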;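 further: PTEN knockout HCT116 line with beta catenin targeted HCT116 as companion control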
bCat KO growth – beta-catenin-lacking colon tumor cell growth suppression | HCT116 beta-catenin knockout viability, CellTiter-Glo, 60 h; stronger effect = lower value | viability, % at 10 µM | actives 1.5% (n = 140,000);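 active means viability at or under a set limit, the compound median less 4 SD, cut at about 6% in these data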;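 further: 0% = Hyamine 1622 control at 20 µM and 100% = untreated cell control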
Lmaj promast – Leishmania major promastigote growth inhibition | actives 9% (n = 200,000) | Leishmania major promastigotes, resazurin fluorescence viability | inhibition, % at 10 µM; in the data active means inhibition above about 50%;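 further: promastigotes grown with compound for 44 hours at 28 °C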
PMI act hi M6P – PMI (human) activation, high substrate; coupled PMI enzyme assay, resazurin fluorescence, 20 min; stronger effect = higher value; 1 = untreated enzyme, 0 = substrate-free blank; activation factor at 20 µM; actives 0.34% (n = 190,000);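 active means activation factor of 2 or more at 20 µM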
Target sequence (P34949 whole entry, looked up): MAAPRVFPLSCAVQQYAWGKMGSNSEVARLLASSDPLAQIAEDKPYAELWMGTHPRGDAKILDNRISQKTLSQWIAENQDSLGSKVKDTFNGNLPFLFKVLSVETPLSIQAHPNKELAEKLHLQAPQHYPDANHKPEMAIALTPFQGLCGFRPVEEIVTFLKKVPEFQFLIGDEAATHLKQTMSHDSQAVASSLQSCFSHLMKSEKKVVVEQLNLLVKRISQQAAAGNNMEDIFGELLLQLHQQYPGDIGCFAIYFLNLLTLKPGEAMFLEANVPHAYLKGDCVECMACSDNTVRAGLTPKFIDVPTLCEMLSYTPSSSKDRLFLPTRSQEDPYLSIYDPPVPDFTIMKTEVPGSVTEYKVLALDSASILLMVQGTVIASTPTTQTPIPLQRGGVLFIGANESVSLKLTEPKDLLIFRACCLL
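Test system: human phosphomannose isomerase with PGI, G6PDH, diaphorase coupling enzymes; Amount: PMI at 15 ng/mL final; Reagent: Mannose-6-phosphate 1.0 mM (near-saturating) plus 0.22 mM NADP+; Timing: 20 min, room temperature; Technique: resorufin fluorescence at Ex 544/Em 590 nm; Dosing: 20 µM single dose.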
PMI activator – activators of human phosphomannose isomerase; actives 0.005% (n = 190,000); activation factor at 20 µM; AID 1214; P34949; purified human PMI, coupled resazurin fluorescence, 20 min; stronger effect = higher value; 1 = vehicle control, 0 substrate-free wells;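 active means activation factor of 2 or more at 20 µM, relative to plate controls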
* marks the source's active call; other numbers are inactive results; / = not tested or not shown. Hits are enriched below; roughly 9.6% of the tested compounds scored in any of these assays.

SMILES	HCT116 PTEN-null	bCat KO growth	Lmaj promast	PMI act hi M6P	PMI activator
COC(=O)c1ccc(/C=C/C(=O)c2ccc(OC)cc2)cc1	6.9	11.5	-4.3	1	0.9
OC(COc1ccccc1)Cn1c2ccccc2c2ccccc21 (configuration not stated)	67.9	78.1	69.6*	0.9	0.8
Cc1ccc(C(CC(N)=O)c2ccco2)cc1 (configuration not stated)	91.1	93.6	-1.6	1.1	1.1
CN(C)S(=O)(=O)c1ccc(Oc2ccccc2)cc1	99.6	93.4	97.7*	0.9	0.9
CCC(C)NCC(=O)Nc1ccc(-c2nc3cc(NC(=O)CNC(C)CC)ccc3o2)cc1 (configuration not stated)	0.8*	0.6*	99.2*	1	0.9
CC(=O)N(C)c1ccc(NC(=O)C(Sc2ccccc2)c2ccccc2)cc1 (configuration not stated)	/	/	18.0	1	1
CC1CC(N(C(=O)c2ccc(Cl)cc2)c2ccccc2)c2ccccc2N1C(=O)c1ccco1 (configuration not stated)	45.9	48.4	56.5*	0.9	0.9
CCN(CC)CC(O)COc1ccccc1C(=O)CCc1ccccc1 (configuration not stated)	/	/	94.8*	1	1
CCC(C)Nc1nnnc2c1sc1nc3c(cc12)COC(C)(C)C3 (configuration not stated)	/	/	50.1*	1.1	1.2
COc1ccc(-c2nc3c4ccccc4ccn3c2CN2CCCCC2)cc1	/	/	100.0*	0.9	0.9
COCCNC(=O)c1ccc(-c2csc(C)n2)cc1	/	/	-6.1	1.2	1.1
CCC(C)(C)NC(=O)CN(C(=O)CCC(=O)Nc1ccccn1)c1ccc(F)c(Cl)c1	87.4	92.8	90.2*	1	0.9
CCc1c(C(=O)Nc2ccc(S(=O)(=O)N3CCOCC3)cc2)csc1C	67.9	74.5	9.9	0.9	0.8
COc1ccc(C(C[N+](=O)[O-])c2c(C)cc3ccccn23)cc1 (configuration not stated)	/	/	98.6*	0.8	1.1
O=C(CSc1ncnc2c1oc1ccccc12)NC1CCCCC1	95.7	94.0	39.6	1	1
CCCCN(CCCC)S(=O)(=O)c1ccc(NC(=O)c2cccs2)cc1	7.3	7.8	93.8*	0.9	0.9
O=C(N/N=C\c1ccco1)Nc1cccc(Cl)c1	89.6	84.2	62.5*	1	0.9
Cc1cccc(C)c1-n1c(C)cc(/C=N/NC(N)=S)c1C	71.2	75.7	96.5*	1.2	1.1
O=S(=O)(c1ccc(-c2ccccc2)cc1)N1CCOCC1	94.0	90.9	-6.0	0.9	0.9
Cc1cccc(N2CCN(C(=O)CCN3C(=S)NC(C)(C)CC3C)CC2)c1C (configuration not stated)	/	/	65.2*	1	1
COCCCNC(=O)c1oc2ccc(S(=O)(=O)N(C)C3CCCCC3)cc2c1C	77.2	89.2	97.4*	0.9	0.9
Cc1ccc(C(C)(C)C)cc1S(=O)(=O)Nc1cccc(S(=O)(=O)NC2=NCCC2)c1	99.6	87.4	-5.8	1	1
Cc1ccc(CN2CCN(CC(=O)N=Nc3c(O)[nH]c4ccccc34)CC2)cc1	73.3	65.3	100.1*	0.9	0.9
O=C(NCCCn1ccnc1)C(=O)NCC1OCCCN1S(=O)(=O)c1ccc(Cl)cc1 (configuration not stated)	90.0	86.0	51.5*	1	1
CCC(Sc1nc2ccc(N)cc2s1)C(=O)Nc1nccs1 (configuration not stated)	76.2	83.0	54.8*	1.1	1
SMILES	HCT116 PTEN-null	bCat KO growth	Lmaj promast	PMI act hi M6P	PMI activator
CCOC(=O)c1ccc(NC(=O)CSc2nnnn2CCCO)cc1	110.1	108.3	-1.3	0.9	0.9
CSC(=NNC(=O)c1ccc(O)cc1)SC	89.8	93.2	1.0	1.1	1
CC1(C)CC(=O)C2=C(C1)N(c1ccc(F)cc1)C(N)=C(C#N)C2c1cccs1 (configuration not stated)	89.0	92.5	18.6	0.7	0.9
NS(=O)(=O)c1ccc(CNC(=O)C2(c3ccc(Cl)cc3)CC2)cc1	/	/	85.4*	1	1
Cc1cc(C)c(S(C)(=O)=O)c(Oc2cccc(C(F)(F)F)c2)n1	/	/	-4.7	0.8	0.9
CCCCN(CCCC)C(=O)CSc1nnc2n(C)c(=O)c3c4c(sc3n12)CCCC4	78.2	79.7	39.5	1	1
COc1ccc(C2CC(c3cccs3)=NN2C(=O)COC(=O)C2CCCCC2)cc1OC (configuration not stated)	/	/	19.7	0.8	0.9
CCOC(=O)C(C)Sc1nc2c(c(-c3cccs3)c1C#N)CCC2 (configuration not stated)	81.1	79.0	54.5*	0.9	1
CC(=O)Nc1ccc(NC(=O)C(C)OC(=O)/C=C/c2cccs2)cc1 (configuration not stated)	/	/	-2.2	0.9	0.9
COc1cccc(C(=O)NCC(=O)N/N=C/c2cccs2)c1	100.5	95.9	0.2	1	0.9
Cc1ccc(C(=O)N/N=C/c2ccc(-c3ccccc3[N+](=O)[O-])o2)cn1	95.4	86.0	72.2*	0.5	0.5
CCOC(=O)c1ccc(CSc2nnc(N)s2)cc1	104.2	95.4	-2.1	1	1
CCOC(=O)C1(CCOc2ccccc2)CCN(Cc2ccc(CO)o2)CC1	/	/	61.7*	1	1
O=C(N/N=C/c1ccc(Br)o1)c1cc([N+](=O)[O-])cc([N+](=O)[O-])c1	/	/	94.3*	0.9	1
O=C(COC(=O)CCc1nc2ccccc2c(=O)[nH]1)NC(=O)NC1CCCC1	102.1	95.1	52.8*	0.9	1
O=C(NCC1CCCO1)c1cc([N+](=O)[O-])ccc1Cl (configuration not stated)	/	/	-0.3	1	1.1
COc1ccccc1C(=O)C1CCCN(C(=O)c2cccc(-n3cccn3)c2)C1 (configuration not stated)	/	/	49.8	1	1
O=C(N/N=C/c1c[nH]c2ccc(Br)cc12)c1ccncc1	92.8	94.7	8.7	1	0.9
Cc1ccc(-c2nnc(N3CCN(C(=O)CSc4ncn[nH]4)CC3)c3ccccc23)cc1	46.7	41.4	3.7	0.9	0.9
CC(=O)N/C(=C\c1ccccc1)C(=O)NCC(=O)O	98.3	93.8	-4.2	1.1	1
CCOC(=O)c1c(C)n(C)c2ccc(OCC(O)CN3CCN(C)CC3)cc12 (configuration not stated)	96.9	88.2	75.9*	1	1
CC1(C)NC(=O)N(CCCSc2ccc(Cl)cc2)C1=O	93.8	95.5	12.5	0.9	0.9
COC(=O)c1sc(NC(=O)CSc2nc3cccnc3n2C2CCCCC2)nc1C	91.5	83.6	60.8*	0.9	0.9
CCCc1cc(C(=O)N2CCN(c3ccccc3C)CC2)cs1	82.8	86.7	-2.6	0.9	0.9
O=C(N/N=C/C=C\c1cccc([N+](=O)[O-])c1)c1ccccn1	96.0	87.8	1.6	1	1
O=C1CN(CC(=O)N2CCOCC2)c2ccccc2O1	54.5	57.6	-0.7	0.5	0.8
Cc1oc(-c2cccc(Cl)c2)nc1CN1CCC(C(=O)NCc2cccnc2)CC1	89.1	82.6	-4.8	1	1.1
